Experimental data: ChEMBL document CHEMBL1137344, “Flavonoid dimers as bivalent modulators for P-glycoprotein-based multidrug resistance: synthetic apigenin homodimers linked with defined-length poly(ethylene glycol) spacers increase drug retention and enhance chemosensitivity in resistant cancer cells” (J Med Chem, 2006)
One block for each molecule: values may come before it. Calls of active or inactive are those of the source. The calls are words filed in the database; no cut-off is given here.

Key:
MDA-MB-435 [1] = assay: Effect on P-gp-mediated drug efflux in MDA435/LCC6 cells assessed as intracellular DOX accumulation; format: functional, cell-based; details: Homo sapiens
How it was run: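 Confluent MDA435/LCC6 parent and MDR cells were preincubated with modulator in fresh DMEM for 30 min at 37 °C (range 0–20 µM; 0.05% DMSO control). DOX at 20 µM final was added for 2 h at 37 °C. Cells were trypsinised, washed three times in cold PBS, lysed in 0.3 N HCl/50% ethanol, sonicated and centrifuged. Supernatant DOX fluorescence was read (ex 470, em 585 nm); three independent experiments.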

MDA-MB-435 [2] = assay: Cytotoxicity against MDA435/LCC6 cells at 5 uM; format: functional, cell-based; details: Homo sapiens
P388/ADR [3] = assay: Reversal of daunorubicin resistance in P388 ADR cells by MTS assay at 5 uM; format: functional, cell-based; details: Mus musculus
How it was run: (§1)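 P388/ADR cells in RPMI 1640 with 10% FBS and penicillin/streptomycin, 5000 cells/well. Serial drug concentrations were given with or without modulator (dimers 5 µM, monomers 10 µM; 0.05% DMSO control) and cells grown for 3 days at 37 °C. Read-out was MTS/PMS for 2 h, then A490. IC50 was taken from dose-response curves relative to solvent control; triplicate wells.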

[4] = target: T1, ATP-dependent translocase ABCB1 (Homo sapiens, UniProt P08183); assay: Increase in VP-induced ATPase activity in human P-gp membrane measured as fold over the basal level in presence of 5 mM MgATP at 100 uM; format: functional, cell membranes
T1 sequence (P08183 whole entry): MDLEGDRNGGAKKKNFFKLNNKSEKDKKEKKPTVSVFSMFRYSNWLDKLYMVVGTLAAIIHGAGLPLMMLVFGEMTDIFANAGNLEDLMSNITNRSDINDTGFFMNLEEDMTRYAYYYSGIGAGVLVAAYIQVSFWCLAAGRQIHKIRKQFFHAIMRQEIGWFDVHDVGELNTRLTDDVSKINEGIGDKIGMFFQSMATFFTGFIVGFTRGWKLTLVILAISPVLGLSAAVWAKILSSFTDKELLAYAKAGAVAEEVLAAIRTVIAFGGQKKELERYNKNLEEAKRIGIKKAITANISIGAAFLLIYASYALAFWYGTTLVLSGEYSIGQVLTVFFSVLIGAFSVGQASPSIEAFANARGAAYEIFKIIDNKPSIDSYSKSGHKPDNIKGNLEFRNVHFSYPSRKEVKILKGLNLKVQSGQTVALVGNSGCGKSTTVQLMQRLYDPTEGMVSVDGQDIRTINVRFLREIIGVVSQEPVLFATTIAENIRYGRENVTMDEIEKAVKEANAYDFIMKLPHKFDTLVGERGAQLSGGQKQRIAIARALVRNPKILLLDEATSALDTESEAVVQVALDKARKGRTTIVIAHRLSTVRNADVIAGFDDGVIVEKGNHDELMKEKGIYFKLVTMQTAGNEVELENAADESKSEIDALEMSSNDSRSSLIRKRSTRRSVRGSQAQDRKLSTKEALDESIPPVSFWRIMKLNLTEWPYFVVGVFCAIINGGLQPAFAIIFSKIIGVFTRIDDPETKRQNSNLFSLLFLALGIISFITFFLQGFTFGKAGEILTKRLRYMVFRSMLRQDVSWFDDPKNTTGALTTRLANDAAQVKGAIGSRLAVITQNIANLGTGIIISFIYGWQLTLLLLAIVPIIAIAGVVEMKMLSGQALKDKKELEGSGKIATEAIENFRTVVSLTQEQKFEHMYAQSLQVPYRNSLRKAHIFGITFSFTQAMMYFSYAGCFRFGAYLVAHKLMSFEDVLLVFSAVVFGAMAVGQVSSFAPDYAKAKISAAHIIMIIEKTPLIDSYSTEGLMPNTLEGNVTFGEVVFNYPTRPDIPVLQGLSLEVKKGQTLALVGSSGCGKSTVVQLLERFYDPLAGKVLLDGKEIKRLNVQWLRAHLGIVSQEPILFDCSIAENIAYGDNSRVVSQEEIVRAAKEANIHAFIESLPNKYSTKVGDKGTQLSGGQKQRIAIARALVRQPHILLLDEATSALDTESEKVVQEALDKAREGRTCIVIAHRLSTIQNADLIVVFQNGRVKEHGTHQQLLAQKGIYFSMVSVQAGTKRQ
How it was run: (§2)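 Human P-gp membrane (25 µg) incubated at 37 °C with compound (100 µM), verapamil (100 µM), both, Na3VO4 (100 µM) or 0.1% DMSO. Reaction started with 5 mM MgATP, run 40 min at 37 °C. Remaining ATP detected by luciferase luminescence after 20 min at room temperature. Activity is the luminescence drop versus vanadate-treated samples.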

MDA-MB-435 [5] = assay: Effect on P-gp-mediated drug efflux in multidrug resistant MDA435/LCC6 cells assessed as relative fold in intracellular DOX accumulation at 10 uM; format: functional, Homo sapiens
How it was run: (§3)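 Resistant MDA435/LCC6 cells grown to confluence, preincubated 30 min at 37 °C in fresh DMEM with modulator (0–20 µM), then DOX added (final 20 µM) for 2 h at 37 °C. Cells trypsinized, washed in cold PBS, lysed in 0.3 N HCl/50% ethanol, sonicated, centrifuged. Supernatant fluorescence read at ex 470/em 585 nm. Mean ± SD of three independent experiments.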

P388 [6] = assay: Effect on P-gp-mediated drug efflux in P388 cells assessed as DOX accumulation after 30 mins; details: Mus musculus
MDA-MB-435 [7] = assay: Reversal of cisplatin resistance in multidrug resistant MDA435/LCC6 cells by MTS assay; format: functional, cell-based; details: Homo sapiens
P388/ADR [8] = assay: Effect on P-gp-mediated drug efflux in adriamycin drug resistant P388 cells assessed as DOX accumulation after 30 mins; details: Mus musculus
MDA-MB-435 [9] = assay: Reversal potency of vinblastine resistance in multidrug resistant MDA435/LCC6 cells by MTS assay; format: functional; details: Homo sapiens, in the assay text read “doxorubicin” for “vinblastine”
MDA-MB-435 [10] = assay: Reversal of vinblastine resistance in multidrug resistant MDA435/LCC6 cells by MTS assay; format: functional, cell-based; details: Homo sapiens
How it was run: (§4)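 Resistant MDA435/LCC6 cells, 4-day MTS assay of paclitaxel or vinblastine dose-response with dimers at 5 µM or monomers at 10 µM. Verapamil 5 µM as positive control, DMSO 0.05% as solvent control. IC50 from curves, triplicate, some repeated three times and averaged.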

MDA-MB-435 [11] = assay: Effect on P-gp-mediated drug efflux in multidrug resistant MDA435/LCC6 cells assessed as intracellular DOX accumulation at 0 to 10 uM; format: functional, Homo sapiens; how it was run: as §3
MDA-MB-435 [12] = assay: Reversal of mitoxantrone resistance in multidrug resistant LCC6 cells by MTS assay; format: functional, cell-based; details: Homo sapiens
How it was run: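 MDA435/LCC6 MDR cells in DMEM with 10% FBS, 2000 cells/well, allowed to attach for 24 h. Anticancer drug was added in serial concentrations with or without modulator (dimers 5 µM, monomers 10 µM; 0.05% DMSO solvent control), then grown for 4 days at 37 °C, 5% CO2. MTS/PMS was added for 2 h and A490 read. Survival was taken relative to DMSO controls; IC60 for DOX, IC50 for the others; triplicate.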

[13] = target: T1, ATP-dependent translocase ABCB1; assay: Increase in ATPase activity in human P-gp membrane measured as fold over the basal level in presence of 5 mM MgATP at 100 uM; format: functional, cell membranes; how it was run: as §2
P388/ADR [14] = assay: Reversal of mitoxantrone resistance in adriamycin resistant P388 cells by MTS assay; format: functional, cell-based; details: Mus musculus; how it was run: as §1
P388/ADR [15] = assay: Reversal potency of daunorubicin resistance in P388 ADR cells by MTS assay; format: functional, cell-based; details: Mus musculus
How it was run: (§5)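 P388/ADR cells: DOX or daunorubicin IC50 by 3-day MTS assay (A490) with modulator at 0–10 µM. Concentration dependence of IC50 used to gauge reversal potency. Typical experiment in triplicate.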

P388/ADR [16] = assay: Reversal potency of DOX resistance in P388 ADR cells by MTS assay; format: functional, cell-based; details: Mus musculus; how it was run: as §5
P388/ADR [17] = assay: Reversal of DOX resistance in P388 ADR cells by MTS assay at 5 uM; format: functional, cell-based; details: Mus musculus
How it was run: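 P388/ADR cells: 3-day MTS assay of DOX dose-response with modulator at 5 µM, or 10 µM for monomers. Verapamil 5 µM and 0.05% DMSO as controls. IC50 from curves, triplicate points, mean ± SD of three independent experiments.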

MDA-MB-435 [18] = assay: Reversal of paclitaxel resistance in multidrug resistant MDA435/LCC6 cells by MTS assay; format: functional, cell-based; details: Homo sapiens; how it was run: as §4
[19] = target: T1, ATP-dependent translocase ABCB1; assay: Inhibition of VP-induced ATPase activity in human P-gp membrane in presence of verapamil; format: functional, cell membranes; parameters: scale not given: the % may be the effect or the level left
P388 [20] = assay: Relative fold, IC50 in absence to presence of 1,13-bis[4'-((5,7-dihydroxy)-4H-chromen-4-on-2-yl)phenyl]-1,4,7,10,13-pentaoxatridecane in multidrug resistant P388 cells; format: functional, Mus musculus
How it was run: (§6)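 P388/ADR cells seeded 5000/well in RPMI 1640 with 10% FBS, given drug concentration series with or without 5 µM modulator for 3 days. MTS/PMS added for 2 h at 37 °C, absorbance at 490 nm. IC50 from dose-response curves versus 0.05% DMSO controls. RF = IC50 without modulator / IC50 with modulator.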

P388/ADR [21] = assay: Antiproliferative activity against adriamycin resistant P388 cells by ELISA; format: functional, cell-based; details: Mus musculus
How it was run: (§7)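 MTS/PMS proliferation assay: cells seeded 5000/well in RPMI 1640 with 10% FBS and penicillin/streptomycin at 37 °C, 5% CO2. Drug series added and cells grown 3 days. MTS/PMS added for 2 h at 37 °C, absorbance read at 490 nm. Survival relative to DMSO (0.05%) controls; IC50 from dose-response curves, at least triplicate.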

P388/ADR [22] = assay: Antiproliferative activity against adriamycin resistant P388 cells in presence of 5 uM verapamil by ELISA; format: functional, cell-based; details: Mus musculus; how it was run: as §6
MDA-MB-435 [23] = assay: Antiproliferative activity against MDA435/LCC6 cells by ELISA; format: functional, cell-based; details: Homo sapiens
MDA-MB-435 [24] = assay: Relative fold, IC50 in absence to presence of 1,13-bis[4'-((5,7-dihydroxy)-4H-chromen-4-on-2-yl)phenyl]-1,4,7,10,13-pentaoxatridecane in multidrug resistant MDA435/LCC6 cells; format: functional, Homo sapiens
How it was run: (§8)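 Resistant breast cells seeded 2000/well, allowed 24 h attachment, then exposed to anticancer-drug concentration series with or without 5 µM modulator for 4 days. MTS/PMS read at 490 nm after 2 h. IC50 from dose-response curves relative to 0.05% DMSO controls. RF = IC50 without modulator divided by IC50 with modulator.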

MDA-MB-435 [25] = assay: Antiproliferative activity against multidrug resistant MDA435/LCC6 cells by ELISA; format: functional, cell-based; details: Homo sapiens
How it was run: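 MTS/PMS proliferation assay: cells seeded 2000/well, drugs added after 24 h attachment, growth 4 days in DMEM with 10% FBS at 37 °C, 5% CO2. MTS/PMS added for 2 h, absorbance read at 490 nm. Survival is taken relative to DMSO (0.05%) controls. IC50 is read from dose-response curves, at least triplicate, repeated twice.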

P388/ADR [26] = assay: Antiproliferative activity against adriamycin resistant P388 cells in presence of 5 uM 1,13-bis[4'-((5,7-dihydroxy)-4H-chromen-4-on-2-yl)phenyl]-1,4,7,10,13-pentaoxatridecane by ELISA; format: functional, cell-based; details: Mus musculus; how it was run: as §6
P388 [27] = assay: Antiproliferative activity against P388 cells by ELISA; format: functional, cell-based; details: Mus musculus; how it was run: as §7
MDA-MB-435 [28] = assay: Antiproliferative activity against multidrug resistant MDA435/LCC6 cells in presence of 5 uM 1,13-bis[4'-((5,7-dihydroxy)-4H-chromen-4-on-2-yl)phenyl]-1,4,7,10,13-pentaoxatridecane by ELISA; format: functional, cell-based; details: Homo sapiens; how it was run: as §8
P388 [29] = assay: Relative fold, IC50 in absence to presence of verapamil in multidrug resistant P388 cells; format: functional, Mus musculus; how it was run: as §6

Compound: O=c1cc(-c2ccc(OCCOCCOCCOCCOc3ccc(-c4cc(=O)c5c(O)cc(O)cc5o4)cc3)cc2)oc2cc(O)cc(O)c12
- Activity (MDA-MB-435 [1]): inactive
- Activity (MDA-MB-435 [2]): inactive
- IC50 (P388/ADR [3]): 0.1 µM
- Activity [4]: 7.4
- Activity (MDA-MB-435 [5]): 5.8
- Activity (P388 [6]): inactive
- Activity (MDA-MB-435 [7]): inactive
- Activity (P388/ADR [8]): Dose-dependent effect
- IC60 (MDA-MB-435 [9]): 0.73 µM
- Activity (MDA-MB-435 [10]): Dose-dependent effect
- IC50 (MDA-MB-435 [10]): 0.00036 µM
- Activity (MDA-MB-435 [11]): 17%
- Activity (MDA-MB-435 [12]): inactive
- Activity [13]: 3.3
- Activity (P388/ADR [14]): inactive
- IC50 (P388/ADR [15]): 0.1 µM
- IC50 (P388/ADR [16]): 0.15 µM
- IC50 (P388/ADR [17]): 0.15 µM
- EC50 (MDA-MB-435 [18]): 0.9 µM
- IC50 (MDA-MB-435 [18]): 0.0044 µM
- Activity [19]: 17%

- IC50 (P388/ADR [21]): 2.11 µM
- IC50 (P388/ADR [22]): 0.04 µM
- IC50 (MDA-MB-435 [23]): 0.079 µM
- IC50 (MDA-MB-435 [25]): 0.977 µM
- IC50 (P388/ADR [26]): 0.106 µM
- IC50 (P388 [27]): 0.025 µM
- IC50 (MDA-MB-435 [28]): 0.129 µM
Compound: COc1cccc2c1C(=O)c1c(O)c3c(c(O)c1C2=O)C[C@@](O)(C(C)=O)C[C@@H]3O[C@H]1C[C@H](N)[C@H](O)[C@H](C)O1 [DAUNORUBICIN]
- Ratio IC50 (P388 [20]): 20
- Ratio IC50 (MDA-MB-435 [24]): 7.6
- Ratio IC50 (P388 [29]): 53
